Data as given in ChEMBL document CHEMBL1152589, “Identification and characterization of novel sirtuin inhibitor scaffolds” (Bioorg Med Chem, 2009).
The source made the active and inactive calls. No cut-off for these calls is given here.

How the values were obtained:
[1] = target: NAD-dependent protein deacetylase HST2 (Saccharomyces cerevisiae S288c) (UniProt P53686); assay: Inhibition of yeast Hst2 assessed as residual activity at 50 uM by fluorimetric assay relative to control
[2] = target: NAD-dependent protein deacetylase HST2 (Saccharomyces cerevisiae S288c) (UniProt P53686); assay: Inhibition of yeast Hst2 assessed as residual activity at 500 uM by fluorimetric assay relative to control
[3] = target: T1, NAD-dependent protein deacetylase HST2 (Saccharomyces cerevisiae S288c, UniProt P53686); assay: Inhibition of yeast Hst2 by fluorimetric assay
[4] = target: T2, NAD-dependent protein deacetylase sirtuin-2 (Homo sapiens) (UniProt Q8IXJ6); assay: Inhibition of human SIRT2 by fluorogenic assay; design: concentration or dose not given beside the values
T2 sequence (whole entry): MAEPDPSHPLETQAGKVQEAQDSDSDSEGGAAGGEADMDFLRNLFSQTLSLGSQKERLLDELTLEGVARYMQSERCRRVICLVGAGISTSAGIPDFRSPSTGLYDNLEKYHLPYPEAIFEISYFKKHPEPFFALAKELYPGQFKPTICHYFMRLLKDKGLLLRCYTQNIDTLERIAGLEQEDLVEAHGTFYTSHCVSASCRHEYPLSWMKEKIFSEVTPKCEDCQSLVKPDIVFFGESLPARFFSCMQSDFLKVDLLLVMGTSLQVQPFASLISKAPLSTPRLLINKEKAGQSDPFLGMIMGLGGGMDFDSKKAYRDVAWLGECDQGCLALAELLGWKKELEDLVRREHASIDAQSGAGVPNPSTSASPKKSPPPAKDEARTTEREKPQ
How it was run: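 Human SIRT2 isoform II construct with extra N-terminal residues, expressed in E. coli BL21-Gold (DE3) as a His6 fusion. Purified by Ni-NTA, with the tag removed by thrombin, then Q sepharose and Superdex-200 gel filtration. Assayed by fluorigenic deacetylation of Fluor de Lys-SIRT1 substrate.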

[5] = target: NAD-dependent histone deacetylase SIR2 (Saccharomyces cerevisiae S288c) (UniProt P06700); assay: Inhibition of Sir2 in Saccharomyces cerevisiae inserted URA3 reporter gene assessed as reduction of […] resistance at 1 mM by telomere silencing assay
[6] = target: T3, NAD-dependent protein deacetylase sirtuin-1 (Homo sapiens, UniProt Q96EB6); assay: Inhibition of human full length SIRT1 expressed in DE3 cells by fluorimetric assay; format: cell-based
T3 sequence (Q96EB6 whole entry): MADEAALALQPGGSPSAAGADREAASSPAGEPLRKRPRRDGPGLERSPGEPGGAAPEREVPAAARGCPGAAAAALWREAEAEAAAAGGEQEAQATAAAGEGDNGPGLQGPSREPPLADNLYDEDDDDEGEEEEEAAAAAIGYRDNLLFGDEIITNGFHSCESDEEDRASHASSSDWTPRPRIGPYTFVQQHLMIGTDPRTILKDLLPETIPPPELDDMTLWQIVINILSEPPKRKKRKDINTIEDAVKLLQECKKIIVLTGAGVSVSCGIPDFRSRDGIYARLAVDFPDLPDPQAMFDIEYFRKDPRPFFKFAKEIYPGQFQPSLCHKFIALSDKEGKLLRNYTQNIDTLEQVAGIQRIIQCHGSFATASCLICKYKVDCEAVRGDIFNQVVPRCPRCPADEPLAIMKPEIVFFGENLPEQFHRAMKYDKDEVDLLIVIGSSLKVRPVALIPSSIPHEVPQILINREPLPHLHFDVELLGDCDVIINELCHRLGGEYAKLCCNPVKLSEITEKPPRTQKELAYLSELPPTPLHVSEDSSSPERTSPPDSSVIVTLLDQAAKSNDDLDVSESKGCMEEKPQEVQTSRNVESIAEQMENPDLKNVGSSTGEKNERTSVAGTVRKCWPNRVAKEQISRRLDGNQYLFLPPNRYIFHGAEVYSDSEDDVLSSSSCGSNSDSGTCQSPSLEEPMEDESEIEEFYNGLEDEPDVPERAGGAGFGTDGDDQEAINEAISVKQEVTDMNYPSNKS

[7] = target: T1, NAD-dependent protein deacetylase HST2; assay: Mixed inhibition of yeast Hst2 using Acetyl-lysine substrate
[8] = target: NAD-dependent histone deacetylase SIR2 (Saccharomyces cerevisiae S288c) (UniProt P06700); assay: Inhibition of Sir2 in Saccharomyces cerevisiae inserted URA3 reporter gene assessed as reduction of […] resistance at 10 uM by telomere silencing assay
[9] = target: NAD-dependent histone deacetylase SIR2 (Saccharomyces cerevisiae S288c) (UniProt P06700); assay: Inhibition of Sir2 in Saccharomyces cerevisiae inserted URA3 reporter gene assessed as reduction of […] resistance at 40 uM by telomere silencing assay

NAD-dependent protein deacetylase HST2 (Saccharomyces cerevisiae S288c), sequence (P53686 whole entry): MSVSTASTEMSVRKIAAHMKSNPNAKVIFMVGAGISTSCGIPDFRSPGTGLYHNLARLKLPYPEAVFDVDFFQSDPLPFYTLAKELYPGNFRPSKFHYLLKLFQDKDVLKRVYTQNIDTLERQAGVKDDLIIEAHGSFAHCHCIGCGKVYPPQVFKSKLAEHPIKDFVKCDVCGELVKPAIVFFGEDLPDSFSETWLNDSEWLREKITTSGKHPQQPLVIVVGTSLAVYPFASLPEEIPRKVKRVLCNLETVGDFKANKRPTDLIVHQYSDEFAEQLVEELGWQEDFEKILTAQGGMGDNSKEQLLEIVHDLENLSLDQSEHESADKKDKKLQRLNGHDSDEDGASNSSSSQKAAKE
T1 sequence (P53686 whole entry): as above
NAD-dependent histone deacetylase SIR2 (Saccharomyces cerevisiae S288c), sequence (P06700 whole entry): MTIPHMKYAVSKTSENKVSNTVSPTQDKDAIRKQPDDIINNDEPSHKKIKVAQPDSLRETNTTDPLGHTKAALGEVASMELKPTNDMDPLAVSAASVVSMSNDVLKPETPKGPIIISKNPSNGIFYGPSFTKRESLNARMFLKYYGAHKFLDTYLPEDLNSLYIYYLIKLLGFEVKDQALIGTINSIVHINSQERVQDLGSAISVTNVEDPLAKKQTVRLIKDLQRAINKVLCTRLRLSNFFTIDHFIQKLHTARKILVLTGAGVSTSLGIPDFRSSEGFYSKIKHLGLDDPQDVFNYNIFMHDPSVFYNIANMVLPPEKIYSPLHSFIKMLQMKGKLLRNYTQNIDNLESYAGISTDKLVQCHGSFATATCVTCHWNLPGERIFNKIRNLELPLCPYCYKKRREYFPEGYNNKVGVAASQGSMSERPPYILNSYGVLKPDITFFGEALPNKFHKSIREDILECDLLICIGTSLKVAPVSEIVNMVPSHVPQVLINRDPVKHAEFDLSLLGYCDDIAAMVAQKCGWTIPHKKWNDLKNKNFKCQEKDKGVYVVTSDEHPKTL

| Compound | Activity [1] [%] | Activity [2] [%] | other results |
| --- | --- | --- | --- |
| Cc1cc(Cc2cc(C)c(O)c(C)c2)cc(C)c1O | 89 | 43 |  |
| Nc1ccc2c(c1)C(=O)N(CCC(=O)O)C2 |  |  | IC50 [3]: Not Active |
| Cc1cc(=O)oc2cc(OC(=O)COc3ccccc3)ccc12 | 91 | 45 |  |
| CCc1ccc(OCCCC(=O)Oc2ccc3c(C)cc(=O)oc3c2)cc1 | 86 | 53 |  |
| Oc1c(Cc2ccccc2Cl)ccc2cccnc12 | 100 | 100 |  |
| NC(=O)C1CCCCc2c1[nH]c1ccc(Cl)cc21 (centres undefined) |  |  | IC50 ([3]; read-out: IC50): 1.3 µM |
| OC(c1ccccc1)c1ccc(C(F)(F)F)cc1 (centres undefined) | 100 | 81 |  |
| C#CC1c2cc(O)c(OC)cc2CCN1C (centres undefined) | 100 | 86 |  |
| O=C(O)CCN1C(=O)c2ccc(-c3nc4ccccc4c(=O)o3)cc2C1=O |  |  | IC50 [3]: Not Active |
| COCC#CC1c2cc(O)c(OC)cc2CCN1C (centres undefined) |  |  | Activity [4]: 92.1% |
| C#C[C@@H]1c2cc(O)c(OC)cc2CCN1C | 97 | 74 |  |
| O=C1CCc2c(ccc3ccccc23)O1 [SPLITOMICIN] |  |  | IC50 ([3]; read-out: IC50): > 600 µM |
| COc1cc2c(cc1O)CN(C)CC2 | 100 | 98 |  |
| Cn1cc(C2=C(c3cn(CCCSC(=N)N)c4ccccc34)C(=O)NC2=O)c2ccccc21 [BISINDOLYLMALEIMIDE IX] |  |  | IC50 ([3]; read-out: IC50): 20 µM |
| COC/C=C/C1c2cc(O)c(OC)cc2CCN1C (centres undefined) | 97 | 94 |  |
| NC(=O)c1cccnc1 |  |  | Activity [4]: 26% |
| O=C(O)CCN1Cc2ccccc2C1=O |  |  | IC50 ([3]; read-out: IC50): 19.9 µM; Activity [5]: Active; Activity [4]: 89% |
| Cc1ccc(OCCCC(=O)Oc2ccc3c(c2)CCC3)c(C)c1 | 93 | 49 |  |
| Cc1c(Cl)c(=O)oc2cc(OC(=O)CCNC(=O)Oc3ccccc3)ccc12 | 100 | 74 |  |
| Cc1ccc(OCCCC(=O)Oc2ccc3c(C)cc(=O)oc3c2)c(C)c1 | 90 | 51 |  |

| Compound | Activity [1] [%] | Activity [2] [%] | other results |
| --- | --- | --- | --- |
| COc1ccc(OCCCC(=O)Oc2ccc3c(C)cc(=O)oc3c2)cc1 | 93 | 35 |  |
| O=C1c2ccccc2C(=O)N1CCBr |  |  | IC50 [3]: Not Active |
| O=C(O)CCN1C(=O)c2cc(Cl)c(Cl)cc2C1=O |  |  | IC50 [3]: Not Active |
| CC(C)C(=O)CCN1C(=O)c2ccccc2C1=O |  |  | IC50 [3]: Not Active |
| Oc1ccc(Cc2ccccc2)cc1 | 100 | 88 |  |
| O=C(O)CCCN1C(=O)c2ccccc2C1=O |  |  | IC50 [3]: Not Active |
| C#C[C@H]1c2cc(O)c(OC)cc2CCN1C | 96 | 70 |  |
| Cc1ccc2[nH]c3c(c2c1)CCCCC3C(N)=O (centres undefined) |  |  | IC50 ([3]; read-out: IC50): 14.5 µM; IC50 [6]: 0.64 µM |
| COCC#CC1c2cc(O)c(OC)cc2CCN1Cc1ccc(OC)cc1 (centres undefined) |  |  | IC50 ([3]; read-out: IC50): 260 µM |
| Nc1cccc(Cc2cccc(N)c2)c1 | 100 | 100 |  |
| COCCCC1c2cc(O)c(OC)cc2CCN1C (centres undefined) | 99 | 92 |  |
| COc1ccc(OCCCC(=O)Oc2ccc3c(c2)CCC3)cc1 | 95 | 58 |  |
| COCC#CC1(C)c2cc(O)c(OC)cc2CCN1C (centres undefined) | 100 | 100 |  |
| Cc1cc(Cl)c(O)c(Cc2c(O)c(Cl)cc(Cl)c2Cl)c1Cl |  |  | IC50 ([3]; read-out: IC50): 12.5 µM; IC50 [6]: 34 µM; Ki [7]: 2.5 µM; Activity [8]: Active; Activity [9]: Active; Activity [4]: 18.5% |
| Cc1ccc(OCCCC(=O)Oc2ccc3c(C)cc(=O)oc3c2)cc1 | 99 | 57 |  |
| C[S+]([O-])CCC(C(=O)O)N1C(=O)c2ccccc2C1=O (centres undefined) |  |  | IC50 [3]: Not Active |
| Cc1cccc(OCC(=O)Oc2ccc3c(C)cc(=O)oc3c2)c1 | 90 | 13 |  |
| CN(C)CCCCC(=O)Nc1ccc(NC(=S)NC(=O)c2ccc(C(C)(C)C)cc2)cc1 |  |  | IC50 ([3]; read-out: IC50): > 100 µM |
| Cc1c(Cl)c(=O)oc2cc(OC(=O)CCCOc3ccc(Cl)cc3Cl)ccc12 | 90 | 68 |  |
